The results in this text go back to ChEMBL document CHEMBL1770063, “Synthesis and cytotoxic activity of benzo[a]acronycine and benzo[b]acronycine substituted on the A ring” (Eur J Med Chem, 2011).

Assay [1] relates to L1210. Nature of the assay: Cytotoxicity against mouse L1210 cells after 48 hrs by MTA assay. The format is functional, cell-based. As to conditions: L1210, 48 h. In short, it runs like this:
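L1210 cells maintained in RPMI 1640 plus 10% fetal calf serum, 2 mM L-glutamine, penicillin/streptomycin and 10 mM HEPES (pH 7.4). Drug given at nine serial dilutions, triplicate, for 48 h (four doubling times), then tetrazolium microculture assay. IC50 is the concentration giving 50% lower optical density than untreated controls.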

A short description of assay [2]: Cytotoxicity against human KB-3-1 cells after 96 hrs by MTA assay. It is filed as functional, cell-based. As to conditions: KB 3-1, 96 h. The procedure, abridged:
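KB-3-1 cells grown in DMEM with 10% fetal calf serum, 2 mM L-glutamine, penicillin/streptomycin, 10 mM HEPES (pH 7.4). Exposed to nine serial drug dilutions in triplicate for 96 h (four doubling times); microculture tetrazolium read-out. IC50 is the concentration reducing optical density by 50% relative to untreated controls.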

Take `COc1cc2c(c3c1c(=O)c1cc4cc(Br)ccc4cc1n3C)[C@@H](O)[C@@H](O)C(C)(C)O2` (racemic): the results for the IC50 in assay [1] and in assay [2] were 225 nM and 36300 nM, respectively.

For the molecule `COc1cc2c(c3c1c(=O)c1c4ccc(Br)cc4ccc1n3C)[C@H]1OC(=O)O[C@H]1C(C)(C)O2` (racemic), the IC50 (as a rule, the point on the concentration scale where inhibition reaches its midpoint) in assay [1] was determined as 80 nM; in assay [2], 15 nM.

As to `COc1cc2c(c3c1c(=O)c1cc4cc(Br)ccc4cc1n3C)[C@H]1OC(=O)O[C@H]1C(C)(C)O2` (racemic), the IC50 in assay [1] is 34 nM; in assay [2], 11 nM.

Regarding `C#CC(C)(C)Oc1cc(O)c2c(=O)c3c4ccc(Br)cc4ccc3n3c2c1C(C)(C)C3=C`, the IC50 in assay [1] stood at 51100 nM; in assay [2], 37100 nM.

In turn, `COc1cc2c(c3c1c(=O)c1cc4ccccc4cc1n3C)[C@H]1OC(=O)O[C@H]1C(C)(C)O2` (racemic) displayed an IC50 in assay [1] of 16 nM.

As for `COc1cc2c(c3c1c(=O)c1c4ccc(Br)cc4ccc1n3C)[C@@H](OC(C)=O)[C@@H](OC(C)=O)C(C)(C)O2` (racemic), the figures for the IC50 in assay [1] and in assay [2] were 400 nM and 40 nM, respectively.

For `CC1(C)C=Cc2c(cc(O)c3c(=O)c4c(ccc5cc(Br)ccc54)[nH]c23)O1`, the values for the IC50 in assay [1] and in assay [2] were 3400 nM and 1700 nM, respectively.

`COc1cc2c(c3c1c(=O)c1cc4ccccc4cc1n3C)[C@@H](OC(C)=O)[C@@H](OC(C)=O)C(C)(C)O2` (racemic): in assay [2], the IC50 came out at 95 nM.

With `COc1cc2c(c3c1c(=O)c1c4ccccc4ccc1n3C)[C@H]1OC(=O)O[C@H]1C(C)(C)O2` (racemic), the IC50 was determined as 59 nM in assay [1] and 15 nM in assay [2].

Regarding `COc1cc2c(c3c1c(=O)c1c4ccccc4ccc1n3C)[C@@H](OC(C)=O)[C@@H](OC(C)=O)C(C)(C)O2` (racemic), the IC50 in assay [1] came to 730 nM; in assay [2], 140 nM.

`Cn1c2cc3ccc(Br)cc3cc2c(=O)c2c(O)cc3c(c21)C=CC(C)(C)O3`: the figures for the IC50 in assay [1] and in assay [2] were 645 nM and 14300 nM, respectively.

`COc1cc2c(c3c1c(=O)c1cc4ccccc4cc1n3C)C=CC(C)(C)O2` [BENZO[B]ACRONYCINE] displayed an IC50 in assay [2] of 3400 nM.

As to `COc1cc2c(c3c1c(=O)c1c4ccc(Br)cc4ccc1n3C)C=CC(C)(C)O2`, the IC50 in assay [1] stood at 490 nM; in assay [2], 1300 nM.

On to `C=C1n2c3ccc4cc(Br)ccc4c3c(=O)c3c(O)cc(O)c(c32)C1(C)C`, for which the IC50 in assay [1] came out at 7300 nM; in assay [2] it was 2500 nM.

As to `COc1cc2c(c3c1c(=O)c1cc4cc(Br)ccc4cc1n3C)[C@@H](OC(C)=O)[C@@H](OC(C)=O)C(C)(C)O2` (racemic), the IC50 in assay [1] was 600 nM; in assay [2], 115 nM.

Turning to `COc1cc2c(c3c1c(=O)c1c4ccc(Br)cc4ccc1n3C)[C@@H](O)[C@@H](O)C(C)(C)O2` (racemic), the values for the IC50 in assay [1] and in assay [2] were 7600 nM and 5500 nM, respectively.

As for `COc1cc2c(c3c1c(=O)c1cc4cc(Br)ccc4cc1n3C)C=CC(C)(C)O2`, the IC50 in assay [1] came to 2200 nM; in assay [2], 9900 nM.

Turning to `COc1cc2c(c3c1c(=O)c1c4ccccc4ccc1n3C)C=CC(C)(C)O2` [BENZO[A]ACRONYCINE], in assay [2], the IC50 stood at 8600 nM.
